Experimental data published in the M2OR odorant receptor database.
Where a chain is given by its changes, count along the chain named.

Tests used:
Conditions in all cases: stereoisomer not certain
[1] = molecular target: T1, OR5C1 (Homo sapiens) (UniProt Q8NGR4)
T1 sequence (whole entry): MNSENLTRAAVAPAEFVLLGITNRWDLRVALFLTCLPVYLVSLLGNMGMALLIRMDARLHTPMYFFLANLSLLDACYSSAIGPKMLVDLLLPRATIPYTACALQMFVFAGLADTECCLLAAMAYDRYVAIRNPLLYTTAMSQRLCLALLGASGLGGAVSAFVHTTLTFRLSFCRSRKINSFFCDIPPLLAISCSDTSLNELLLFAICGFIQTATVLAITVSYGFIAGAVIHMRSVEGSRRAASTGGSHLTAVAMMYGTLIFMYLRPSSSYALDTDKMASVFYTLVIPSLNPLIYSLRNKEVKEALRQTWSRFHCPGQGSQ
In short: (§1)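 Values were gathered from published papers (main text and supplementary material), with extra details requested from the original authors when needed, and checked for typos and inconsistencies. Each receptor–molecule pair is called responsive (active) if the original authors judged the measured signal statistically different from baseline, and non-responsive (inactive) otherwise. Assay methods varied by source, often transient mammalian cell-line luciferase assays. Recorded details include cell line, G-protein, co-transfected protein and tags.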

[2] = molecular target: T2, OR5D13 (Homo sapiens) (UniProt Q8NGL4)
T2 sequence (whole entry): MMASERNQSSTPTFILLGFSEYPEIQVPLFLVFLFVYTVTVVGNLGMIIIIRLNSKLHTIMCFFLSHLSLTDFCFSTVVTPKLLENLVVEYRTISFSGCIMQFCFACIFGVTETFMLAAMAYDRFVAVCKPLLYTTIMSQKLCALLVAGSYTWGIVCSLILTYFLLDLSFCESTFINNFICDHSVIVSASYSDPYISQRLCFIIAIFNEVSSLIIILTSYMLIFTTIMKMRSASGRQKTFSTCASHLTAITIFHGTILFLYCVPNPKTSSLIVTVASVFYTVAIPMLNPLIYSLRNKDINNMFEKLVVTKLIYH
In short: as §1

[3] = molecular target: T3, OR5D14 (Homo sapiens) (UniProt Q8NGL3)
T3 sequence (whole entry): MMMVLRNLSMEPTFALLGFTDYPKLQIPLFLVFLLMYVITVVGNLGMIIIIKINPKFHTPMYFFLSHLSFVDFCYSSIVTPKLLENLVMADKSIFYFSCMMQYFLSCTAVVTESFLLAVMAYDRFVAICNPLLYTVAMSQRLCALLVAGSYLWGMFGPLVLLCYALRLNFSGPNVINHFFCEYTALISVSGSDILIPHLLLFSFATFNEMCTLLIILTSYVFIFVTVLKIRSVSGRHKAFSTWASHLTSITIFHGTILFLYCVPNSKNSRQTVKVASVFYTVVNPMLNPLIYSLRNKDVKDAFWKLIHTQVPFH
In short: as §1

[4] = molecular target: T4, OR5D16 (Homo sapiens) (UniProt Q8NGK9)
T4 sequence (whole entry): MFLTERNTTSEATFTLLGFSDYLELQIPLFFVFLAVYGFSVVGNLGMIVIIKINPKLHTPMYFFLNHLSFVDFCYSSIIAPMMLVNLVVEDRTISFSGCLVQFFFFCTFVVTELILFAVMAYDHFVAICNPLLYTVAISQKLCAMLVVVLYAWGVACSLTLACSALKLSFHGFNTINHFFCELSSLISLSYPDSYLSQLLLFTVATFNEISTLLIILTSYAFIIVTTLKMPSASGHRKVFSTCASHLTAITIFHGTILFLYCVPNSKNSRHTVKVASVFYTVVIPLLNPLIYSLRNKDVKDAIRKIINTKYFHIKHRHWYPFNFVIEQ
In short: as §1

[5] = molecular target: T5, OR5D18 (Homo sapiens) (UniProt Q8NGL1)
T5 sequence (whole entry): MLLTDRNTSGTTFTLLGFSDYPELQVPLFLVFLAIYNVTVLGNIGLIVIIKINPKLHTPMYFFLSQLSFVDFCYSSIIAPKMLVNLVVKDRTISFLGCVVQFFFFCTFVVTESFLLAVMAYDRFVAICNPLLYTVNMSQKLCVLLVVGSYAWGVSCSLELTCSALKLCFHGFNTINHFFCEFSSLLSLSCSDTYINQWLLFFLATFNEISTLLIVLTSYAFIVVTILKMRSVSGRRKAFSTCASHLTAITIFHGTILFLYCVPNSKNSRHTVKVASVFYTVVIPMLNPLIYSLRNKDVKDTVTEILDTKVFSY
In short: as §1

[6] = test system: T6, OR5BC C141R
T6 sequence (whole entry): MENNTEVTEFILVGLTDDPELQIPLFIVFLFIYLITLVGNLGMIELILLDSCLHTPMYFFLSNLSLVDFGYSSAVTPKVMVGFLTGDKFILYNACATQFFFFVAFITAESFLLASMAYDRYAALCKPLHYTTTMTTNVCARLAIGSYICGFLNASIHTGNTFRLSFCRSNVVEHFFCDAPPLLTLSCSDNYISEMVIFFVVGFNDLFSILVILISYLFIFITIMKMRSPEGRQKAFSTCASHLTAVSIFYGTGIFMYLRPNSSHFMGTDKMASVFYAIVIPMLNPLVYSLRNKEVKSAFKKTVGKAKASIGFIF
In short: as §1

[7] = test system: T7, OR5BH L80I I85M
T7 sequence (whole entry): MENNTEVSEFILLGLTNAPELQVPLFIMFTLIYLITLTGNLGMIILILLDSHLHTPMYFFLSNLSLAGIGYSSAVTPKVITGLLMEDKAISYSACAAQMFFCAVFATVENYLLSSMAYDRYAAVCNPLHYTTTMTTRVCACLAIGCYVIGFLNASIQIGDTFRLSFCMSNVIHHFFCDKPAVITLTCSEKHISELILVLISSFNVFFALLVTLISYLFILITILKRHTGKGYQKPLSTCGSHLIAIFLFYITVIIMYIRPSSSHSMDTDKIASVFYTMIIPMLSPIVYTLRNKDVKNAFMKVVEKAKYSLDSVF
In short: as §1

[8] = test system: T8, OR5BH L80I
T8 sequence (whole entry): T7 sequence (whole entry) with M85I
In short: as §1

[9] = test system: T9, OR5DD C62Y
T9 sequence (whole entry): T2 sequence (whole entry) with C62Y
In short: as §1

[10] = test system: T10, OR5DE S249A L290P
T10 sequence (whole entry): T3 sequence (whole entry) with S249A, L290P
In short: as §1

Measured: odorant receptor agonist call

CC(=O)c1c(C)c([N+](=O)[O-])c(C(C)(C)C)c([N+](=O)[O-])c1C
inactive: [1] | [2] | [3] | [4] | [5]

CC1=C(O)C(=O)C(C)O1 (stereo not given)
inactive: all assays above

CC1=NC(C)C(C)S1 (stereo not given)
inactive: all assays above

CC1=C(O)C(=O)OC1C (stereo not given)
inactive: all assays above

CCC1OC(C)=C(O)C1=O (stereo not given)
inactive: all assays above

CC1CCCCCCCCCCCCC(=O)C1 (stereo not given)
inactive: [1] | [2] | [3] | [4] | [5]

CCCCC(S)C(C)CO (stereo not given)
inactive: [1] | [2] | [3] | [4] | [5]

CCC1OC(=O)C(O)=C1C (stereo not given)
inactive: all assays above

CCCCCC(=O)C(C)C(C)=O (stereo not given)
inactive: [1] | [2] | [3] | [4] | [5]

CCCC(S)CCOC(C)=O (stereo not given)
inactive: all assays above

CC(CO)CS (stereo not given)
inactive: [1] | [2] | [3] | [4] | [5]

CCC(S)C(C)CO (stereo not given)
inactive: [1] | [2] | [3] | [4] | [5]

Cc1cnc(C)c(C)n1
inactive: all assays above

CCCCCCC=CCCC=O
inactive: all assays above

CCCCCC(S)C(C)CO (stereo not given)
inactive: [1] | [2] | [3] | [4] | [5]
